Screening data: PubChem BioAssay, Sanford-Burnham Center for Chemical Genomics
The list is not random: actives were taken first. Their share in the collection is about 1.5%.
CXCR6 inh: blocks human CXCR6 beta-arrestin recruitment | CHO-K1 PathHunter CXCR6 beta-arrestin, luminescence | 0.36% of 360,000 active | inhibition, % at 20 µM | O00574; in the data active = inhibition above about 34%, passing the limit was not always enough;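 note: antagonist mode with CXCL16 agonist at 10 nM final; 0% = 10 nM CXCL16 with DMSO and 100% = unstimulated wells without agonist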
Target sequence (O00574 whole entry, looked up): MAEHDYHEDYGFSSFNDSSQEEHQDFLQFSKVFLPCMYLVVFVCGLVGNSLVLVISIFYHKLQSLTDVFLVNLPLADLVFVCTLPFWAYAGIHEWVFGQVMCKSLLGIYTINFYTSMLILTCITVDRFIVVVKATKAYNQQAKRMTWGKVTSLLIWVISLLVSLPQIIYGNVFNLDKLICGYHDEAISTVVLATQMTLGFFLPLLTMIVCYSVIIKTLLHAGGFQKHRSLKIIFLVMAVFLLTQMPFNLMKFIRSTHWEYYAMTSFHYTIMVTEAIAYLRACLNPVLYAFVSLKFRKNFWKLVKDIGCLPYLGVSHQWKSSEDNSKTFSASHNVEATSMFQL
APJ ag: APJ receptor agonism; P35414; CHO-K1 APJ PathHunter beta-arrestin, luminescence; 0% DMSO wells, 100% apelin; 0.11% of 330,000 active; AID 2520; activation, % at 20 µM;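 active = activation more than six SD over the plate average, tested at 20 µM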;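 note: 0% = DMSO alone and 100% = apelin-13 at 10 nM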
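Material: CHO-K1 APJ beta-arrestin complementation cell line; Input: cell density 1000 per well; Incubation: compound stimulation 90 min at 25 °C, detection 60 min; Signal: luminescence from split beta-galactosidase complementation, Galacton Star/Emerald II substrate; Controls: DMSO-only wells as negative, 10 nM Apelin-13 as positive control.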
APJ antag: blocks the human apelin receptor APJ; P35414; CHO-K1 APJ beta-arrestin complementation, luminescence; inhibition, % at 20 µM; 0.32% of 330,000 active;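 active = inhibition above about 40% at 20 µM, limit read from the data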;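 note: cells challenged with 10 nM apelin-13 agonist together with compound; plate controls were apelin-13 plus DMSO wells for no effect and DMSO wells lacking apelin-13 for full effect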
EBI2 antag: blocks human EBI2 receptor beta-arrestin signaling | P32249 | EBI2 beta-arrestin recruitment, luminescence, 7a,25-OHC stimulated | inhibition, % at 5 µM | 0.81% of 360,000 active; in the data active = inhibition above about 38%;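 note: enzyme fragment complementation signal reports receptor beta-arrestin coupling in cells; 0% = agonist plus DMSO wells and 100% = wells without agonist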
CCR6 antagonist: CCR6 (human) receptor antagonism | 0.49% of 340,000 active | P51684 | inhibition, % at 20 µM | CHO-K1 CCR6 PathHunter beta-arrestin, luminescence, CCL20-stimulated;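 active = compounds whose inhibition of the agonist-driven luminescence signal at 20 µM reaches about 50%, limit read from the data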;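 note: cells stimulated with CCL20 at 14 nM final; plate controls were DMSO with CCL20 for no effect and DMSO without agonist for full effect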
EBI2 antag conf: EBI2 (human) antagonism, single concentration confirmation; shares compounds with EBI2 antag; EBI2 beta-arrestin luminescence, 7a,25-OHC antagonism; inhibition, % at 5 µM; 29% of 2,400 active; AID 651997;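 active = inhibition of at least 50%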
EBI2 agonist: counter-screen for EBI2 antagonists: EBI2 agonist activity | EBI2-expressing cells, agonist mode, luminescence, 60 min; 0% vehicle, 100% 7α,25-dihydroxycholesterol control | 2,400 tested, under 10 active | activation, % at 5 µM | shares compounds with EBI2 antag;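 active = activation of at least 50%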
bGal cs: counter-screen for EBI2 antagonists: E. coli beta-galactosidase inhibition; inhibition, % at 5 µM; purified beta-galactosidase, luminescent Galacton Star, 15 min; 1% of 2,400 active; shares compounds with EBI2 antag; AID 652176;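 active = replicate-average signal at least 3 plate SD below neutral wells, shown as high inhibition, flagging enzyme-inhibiting false positives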;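 note: 0% = DMSO wells with enzyme and 100% = wells lacking enzyme; higher means stronger loss of beta-gal luminescence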
The depositor's hits bear a star; / = no result shown.

SMILES	CXCR6 inh	APJ ag	APJ antag	EBI2 antag	CCR6 antagonist	EBI2 antag conf	EBI2 agonist	bGal cs
O=C(CSC1CN(C(c2ccccc2)c2ccccc2)C1)N/N=C/c1ccccc1	11	-4	-4	49*	16	35	-1	-10
Cc1ccc(S(=O)(=O)N2CCN(C(=O)NCc3ccc(F)cc3)CC2)c(C)c1	-1	-1	1	68*	8	27	1	1
O=C(c1ccc(Br)cc1)N1CCN(Cc2ccccc2)CC1	-3	-1	12	48*	4	36	0	5
Cc1ccc(OCC(=O)N2CCN(C(=O)CCC3CCCC3)CC2)cc1	4	-6	7	81*	8	61*	-1	-7
O=C(c1ccc(F)cc1F)N1CCN(c2ncccn2)CC1	8	-4	-1	-5	25	/	/	/
Cc1ccc(OCc2nc3c4c(ncn3n2)-c2ccccc2CC42CCCC2)cc1	6	-3	18	25	14	/	/	/
COc1ccc(OCC(=O)Nc2ccc(N3CCOCC3)cc2)cc1	7	4	12	84*	0	79*	-1	-6
C=CCNc1nc(-c2sc(NC(=O)C(C)(C)C)nc2C)c(-n2cc(-c3ccccc3)nn2)s1	-8	/	/	0	/	/	/	/
COc1ccc(-n2c(-c3ccco3)nc3c(cnn3-c3ccc(C)cc3)c2=O)cc1	7	1	8	43*	4	38	0	0
O=C(Nc1ccc(S(=O)(=O)NC2=NCCCCC2)cc1)c1cccc(OC(F)F)c1	4	/	/	3	/	/	/	/
CC(=O)Nc1ccc(-c2ccnc3c2CC(C(=O)Nc2cccc(N(C)C)c2)O3)cc1 (configuration not stated)	-6	/	/	-6	/	/	/	/
CCOC(=O)C1=CCN(S(=O)(=O)c2ccccc2C)C1c1cccc(Br)c1 (configuration not stated)	17	/	/	67*	/	25	-1	-13
O=C(COC(=O)CCOc1ccccc1)NCCc1ccccc1	-1	1	21	0	15	/	/	/
C/C=C\C=C/C(=O)Nc1cccc(C2=NOC3(C2)C[C@@H](C(N)=O)N(C(=O)COc2ccc(Cl)cc2)C3)c1 (some centres not stated)	-4	0	0	39	3	/	/	/
Cc1ccc(S(=O)(=O)N[C@H](C(=O)OCC(=O)N2N=C(c3ccc(Cl)cc3)CC2c2ccco2)C(C)C)cc1 (some centres not stated)	6	-4	2	44*	-12	53*	-1	-16
CCC(=O)N1CCC1(C)C(=O)Nc1cc(-c2ccccc2)nn1C (configuration not stated)	2	/	/	-4	/	/	/	/
CCOc1ccc(-c2nc(N)ncc2-c2ccc(Cl)cc2)c(O)c1	-2	-4	15	59*	-11	26	1	-9
CC(C)Nc1nc(NCCOc2ccccc2Cl)c2sc(-c3ccccc3)cc2n1	9	/	/	52*	/	30	0	-15
CCOC(=O)N1CCN(C(=O)COc2ccc(Br)cc2Cl)CC1	6	-1	8	62*	16	28	1	2
N#Cc1c(Nc2ccccc2)c(/C=N/NCCO)c[nH]c1=O	-9	-3	5	-1	0	/	/	/
COC(=O)C[C@H]1C[C@H]2c3cc(NC(=O)Nc4ccc(C(F)(F)F)cc4)ccc3O[C@H]2[C@@H](CO)O1	-3	/	/	2	/	/	/	/
CCN(CC)S(=O)(=O)c1cccc(-c2nnc(SCCOc3ccccc3)o2)c1	10	-7	10	34	13	/	/	/
COc1ccc(S(=O)(=O)Nc2cccc3c2O[C@H](CN(C)Cc2ccc(Cl)c(Cl)c2)[C@@H](C)CN([C@H](C)CO)C3=O)cc1	1	-2	1	60*	13	59*	-1	4
Cc1ccc2nc(-c3ccccc3Cl)cc(C(=O)Nc3cc(C)on3)c2c1	-2	-2	1	60*	6	46	-1	-3
COc1cc2nc(CN3CCN(S(=O)(=O)c4ccccc4C(F)(F)F)CC3)[nH]c(=O)c2cc1OC	-2	4	16	64*	9	22	1	-10
SMILES	CXCR6 inh	APJ ag	APJ antag	EBI2 antag	CCR6 antagonist	EBI2 antag conf	EBI2 agonist	bGal cs
O=C(N/N=C/C(Br)=C\c1ccccc1)c1cccs1	-7	3	-7	4	11	/	/	/
CCc1ccc2oc(C(=O)N3CCN(c4ccc(OC)cc4)CC3)cc(=O)c2c1	0	-2	15	91*	11	83*	3	3
CC(=O)c1nn(-c2cccc(C)c2)cc1C(=O)c1cccc(Br)c1	0	7	20	0	-4	/	/	/
Cn1nc(C(C)(C)C)cc1C(=O)N1CCCCC1c1cc(C(=O)NCc2ccc(F)cc2)no1 (configuration not stated)	-9	/	/	0	/	/	/	/
CC1(C)Cc2c(C#N)c(SCCC#N)nc(N3CCOCC3)c2CS1	-8	0	-6	69*	13	39	0	2
O=C(Nc1ccc2c(c1)OCCO2)C(CCc1ccccc1)N1CCN(C/C=C/c2ccccc2)CC1 (configuration not stated)	4	/	/	44*	/	19	-1	-7
Cc1ccc2cc3cc(C(=O)N4CCN(Cc5ccccc5)CC4)sc3nc2c1	5	-3	-4	80*	0	53*	0	-17
COC(=O)[C@]12CCCCC=C1N(Cc1cccc3ccccc13)C(=O)[C@H](CC(=O)N1CCN(C(=O)C3CC3)CC1)C2	3	/	/	2	/	/	/	/
Cc1ccc(-c2nnc(SCC(=O)NNC(=O)COc3cccc(C)c3)n2C)cc1	-6	-3	-28	45*	-19	18	2	11
Cc1cccc2sc(=S)[nH]c12	-6	/	/	-16	/	/	/	/
CCC1CSC(Nc2ccc(C(=O)/C=C/c3ccc(Br)cc3)cc2)=N1 (configuration not stated)	3	-5	9	61*	15	55*	1	1
COc1cc2nc(CN3CCN(S(=O)(=O)c4ccc(Cl)cc4)CC3)[nH]c(=O)c2cc1OC	8	1	14	56*	5	31	1	4
O=C(CCN1CCN(C(c2ccccc2)c2ccccc2)CC1)N/N=C/c1ccc(O)cc1	2	0	-5	32	28	/	/	/
Cc1ccc(CNC(=O)c2ccc(N3CCc4ccccc43)c([N+](=O)[O-])c2)cc1	23	-4	28	37*	31	19	-1	-6
